Experimental data taken from ChEMBL document CHEMBL1153510, “Fascaplysin-inspired diindolyls as selective inhibitors of CDK4/cyclin D1” (Bioorg Med Chem, 2009).
pIC50: −log10 of the molar value.

Key:
[1] = target: Cyclin-dependent kinase 4/cyclin D1 (Homo sapiens, UniProt P11802); test: (§1) Inhibition of human CDK4/ Cyclin D1 catalytic subunit expressed in Sf9 insect cells assessed as GST-RB152 fusion protein phosphorylation-associated depletion in ATP level by luminescence assay
Method in brief: (§2)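 Human GST-cyclin D1 co-expressed with CDK4 in Sf-9 cells, purified on glutathione-agarose, eluted and dialysed. Substrate GST-RB152, expressed in E. coli BL21(DE3)pLysS with 4 mM IPTG induction for 4 h at 37 °C. Reaction: 2 µg GST-RB152 and 6 µM ATP in 50 µL Tris pH 7.5/MgCl2/BSA buffer with phosphatase inhibitors and DTT. Started with 200 ng enzyme, 30 min at 30 °C. Read-out Kinase-Glo luminescence of ATP depletion, giving IC50.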

[2] = target: Cyclin-dependent kinase 2 (Homo sapiens, UniProt P24941); test: Inhibition of human CDK2/ Cyclin A catalytic subunit expressed in Sf9 insect cells assessed as histone H1 phosphorylation-associated depletion in ATP level by luminescence assay; settings: for pIC50: read-out: IC50; for IC50: sf9
Method in brief: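 Human GST-cyclin A co-expressed with CDK2 in Sf-9 cells, captured on glutathione-agarose, eluted with reduced glutathione, then dialysed. Reaction volume 50 µL in kinase buffer (40 mM Tris pH 7.5, 20 mM MgCl2, 0.1 mg/ml BSA) with 3 µg histone H1 and 6 µM ATP. Also contains 10 mM β-glycerophosphate, 0.1 mM NaF, 0.1 mM orthovanadate and 1 mM DTT. Started with 200 ng enzyme, run 30 min at 30 °C. Remaining ATP read by Kinase-Glo luminescence; IC50 derived from ATP depletion. Compounds from 10 mM DMSO stocks, serially diluted in kinase buffer.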

[3] = target: Cyclin-dependent kinase 4/cyclin D1 (Homo sapiens, UniProt P11802+P24385); test: as §1; settings: sf9; method in brief: as §2
Chain of Cyclin-dependent kinase 4/cyclin D1 (Homo sapiens, UniProt P11802+P24385) (P11802 whole entry): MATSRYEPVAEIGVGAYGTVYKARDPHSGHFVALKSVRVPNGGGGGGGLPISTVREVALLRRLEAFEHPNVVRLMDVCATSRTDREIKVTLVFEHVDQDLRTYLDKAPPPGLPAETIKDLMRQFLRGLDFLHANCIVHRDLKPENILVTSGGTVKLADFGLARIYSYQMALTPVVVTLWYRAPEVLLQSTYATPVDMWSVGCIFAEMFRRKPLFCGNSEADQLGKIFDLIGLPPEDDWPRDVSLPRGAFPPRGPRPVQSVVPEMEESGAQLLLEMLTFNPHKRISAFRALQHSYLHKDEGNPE
Chain of Cyclin-dependent kinase 4/cyclin D1 (Homo sapiens, UniProt P11802+P24385) (P24385 whole entry): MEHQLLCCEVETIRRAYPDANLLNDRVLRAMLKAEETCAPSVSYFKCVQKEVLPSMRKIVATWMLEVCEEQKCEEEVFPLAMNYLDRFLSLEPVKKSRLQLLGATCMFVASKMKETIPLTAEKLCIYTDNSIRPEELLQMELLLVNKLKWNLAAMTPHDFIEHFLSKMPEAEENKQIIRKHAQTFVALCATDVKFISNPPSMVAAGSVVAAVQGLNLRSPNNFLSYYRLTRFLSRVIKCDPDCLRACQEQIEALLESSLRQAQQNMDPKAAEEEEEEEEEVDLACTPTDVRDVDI

Chain of Cyclin-dependent kinase 4/cyclin D1 (Homo sapiens, UniProt P11802) (P11802 whole entry, the tested form may be a part): as the sequence (P11802 whole entry) above
Chain of Cyclin-dependent kinase 4/cyclin D1 (Homo sapiens, UniProt P11802) (P24385 whole entry, further chain, the tested form may be a part): as the sequence (P24385 whole entry) above

Row | Compound | pIC50 [1] | pIC50 [2] | IC50 [3] | IC50 [2]
1 | Fc1ccc2c(ccn2CCc2c[nH]c3ccc(F)cc23)c1 | 4.14 | 3.05 |  | 
2 | O=C(C(=O)N1CCc2cc(F)ccc21)c1c[nH]c2ccccc12 | 3.87 | 3.10 |  | 
3 | Cc1ccc2[nH]cc(CCn3ccc4ccccc43)c2c1 | 3.82 | 3.40 |  | 
4 | Clc1ccc2[nH]cc(CCn3ccc4ccccc43)c2c1 | < 3.30 | < 3.30 |  | 
5 | Cc1ccc2[nH]cc(C(=O)C(=O)N3CCc4ccccc43)c2c1 | 4.38 | 3.02 |  | 
6 | O=C(C(=O)N1CCc2ccccc21)c1c[nH]c2ccc(F)cc12 | 3.94 | 2.94 |  | 
7 | Cc1ccc2c(c1)CCN2C(=O)C(=O)c1c[nH]c2ccc(C)cc12 | 4.42 | 3.15 |  | 
8 | Cc1ccc2c(ccn2CCc2c[nH]c3ccc(C)cc23)c1 | 4.36 | 3.02 |  | 
9 | Clc1ccc2c(ccn2CCc2c[nH]c3ccc(Cl)cc23)c1 | 4.42 | 3.06 |  | 
10 | c1ccc2c(c1)CCN2CCCN1CCc2ccccc21 |  |  | ND(Insoluble) | ND(Insoluble)
11 | c1ccc2c(c1)ccn2CCCn1ccc2ccccc21 | 4.42 | 2.97 |  | 
12 | c1ccc2c(c1)CCN2CCCCN1CCc2ccccc21 |  |  | ND(Insoluble) | ND(Insoluble)
13 | Cc1ccc2c(c1)CCN2C(=O)C(=O)c1c[nH]c2ccccc12 | 4.27 | 3.04 |  | 
14 | Cc1ccc2c(ccn2CCc2c[nH]c3ccccc23)c1 | 3.89 | 3.30 |  | 
15 | c1ccc2c(c1)ccn2CCCCCCn1ccc2ccccc21 | 3.97 | 2.92 |  | 
16 | c1ccc2c(c1)ccn2CCCCn1ccc2ccccc21 | 4.35 | 2.99 |  | 
17 | c1ccc2c(c1)CCN2CCCCCCN1CCc2ccccc21 |  |  | ND(Insoluble) | ND(Insoluble)
18 | Clc1ccc2c(ccn2CCc2c[nH]c3ccccc23)c1 | 3.85 | 3.37 |  | 
19 | O=C(C(=O)N1CCc2cc(Cl)ccc21)c1c[nH]c2ccccc12 | 4.16 | 2.99 |  | 
20 | c1ccc2c(c1)ccn2CCn1ccc2ccccc21 | 4.43 | 3.03 |  | 
21 | c1ccc2c(c1)CCN2CCCCCN1CCc2ccccc21 |  |  | ND(Insoluble) | ND(Insoluble)
22 | O=C(C(=O)N1CCc2cc(Cl)ccc21)c1c[nH]c2ccc(Cl)cc12 | 4.36 | 3.04 |  | 
23 | c1ccc2c(c1)ccn2CCc1c[nH]c2ccccc12 | < 3.30 | < 3.30 |  | 
24 | O=C(C(=O)N1CCc2ccccc21)c1c[nH]c2ccc(Cl)cc12 | 4.02 | 3.01 |  | 
25 | c1ccc2c(c1)CCN2CCN1CCc2ccccc21 | 4.18 | 2.91 |  | 
26 | Fc1ccc2[nH]cc(CCn3ccc4ccccc43)c2c1 | 4.30 | 3.70 |  | 
27 | c1ccc2c(c1)ccn2CCCCCn1ccc2ccccc21 | 4.28 | 3.02 |  | 
28 | Fc1ccc2c(ccn2CCc2c[nH]c3ccccc23)c1 | 4.02 | < 3.30 |  | 
29 | O=C(C(=O)N1CCc2ccccc21)c1c[nH]c2ccccc12 | 3.91 | 3.12 |  | 
30 | O=C(C(=O)N1CCc2cc(F)ccc21)c1c[nH]c2ccc(F)cc12 | 4.32 | 3.09 |  | 
